From ChEMBL document CHEMBL1828568, “Novel imaging agents for β-amyloid plaque based on the N-benzoylindole core” (Bioorg Med Chem Lett, 2011)

How the values were obtained:
[1] = Displacement of [125I]TZDM from amyloid beta (1 to 40) aggregates after 2 hrs by gamma counting
Outline: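 Competition binding against [125I]TZDM as radiolabeled standard, using Aβ1–40 aggregates; run in triplicate, results as mean ± SD.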

[2] = Binding affinity to amyloid beta fibrils
Outline: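 Competitive binding to Aβ1–40 aggregates, with [125I]TZDM as the radiolabeled reference ligand displaced by unlabeled test compound. Run in triplicate and reported as mean ± SD.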

Ki [1] | Ki [2] | SMILES
103 nM |  | COc1ccc(/C=C/C(=O)n2ccc3cc(C)ccc32)cc1
60.8 nM |  | COc1ccc(/C=C/C(=O)n2ccc3cc(OC)ccc32)cc1
 | 11.3 nM | CC(C)Cc1ccc([C@@H](C)C(=O)O)cc1 [(R)-IBUPROPHEN]
